Assay results from different studies.
DRD1: D(1A) dopamine receptor (DRD1, Homo sapiens, UniProt P21728)
BCHE: Cholinesterase (BCHE, Equus caballus, UniProt P81908)
Sterol carrier protein 2: Sterol carrier protein 2 (Aedes aegypti, UniProt Q86PR3)

| SMILES | target | assay | conditions | measurement | value |
| --- | --- | --- | --- | --- | --- |
| CN(C)C(=O)COC(=O)c1cc(-c2ccc([C@H]3C[C@H]4C[C@@H]3CN4)cc2)c2ccc(-c3ccc(C(F)(F)F)cc3)cc2c1 | DRD1 | cell-free assay, radioligand | – | Ki | 1.4 to 2.2 µM |
| CC=C1[C@H]2C=C(C)C[C@]1(N(C)C)c1ccc(=O)[nH]c1C2 | BCHE | enzyme activity, inhibitor, Ellman | – | IC50 | 224 µM |
| C[C@H]1c2c[nH]c3cccc(c23)S[C@H]1C(=O)O | trpS (Geobacillus stearothermophilus, UniProt P00953) | binding, ITC | – | Kd | 3.1 µM |
| N[C@H]1C[C@@H](CO)[C@H](c2ccc(-c3cc(C(=O)O)cc4cc(-c5ccc(C(F)(F)F)cc5)ccc34)cc2)C1 | DRD1 | cell-free assay, radioligand | – | Ki | 1.4 to 2.2 µM |
| O=S(=O)(O)c1ccc(-c2c3nc(c(-c4ccc(S(=O)(=O)O)cc4)c4ccc([nH]4)c(-c4ccc(S(=O)(=O)O)cc4)c4nc(c(-c5ccc(S(=O)(=O)O)cc5)c5ccc2[nH]5)C=C4)C=C3)cc1 | Galectin-7 (LGALS7, Homo sapiens, UniProt P47929) | binding | – | Kd | 9.5 µM |
| O=c1c(O)c(-c2ccc(O[C@@H]3O[C@H](CO)[C@@H](O)[C@H](O)[C@H]3O)c(O)c2)oc2cc(O)cc(O)c12 | BCHE | enzyme activity, inhibitor | – | Ki | 0.0281 µM |
| CC=C1[C@H]2C=C(C)C[C@]1(N(C)C)c1ccc(OC)nc1C2 | BCHE | enzyme activity, inhibitor, Ellman | – | IC50 | 1350 µM |
| CC(CCc1ccc(O)cc1)NCCc1ccc(O)c(O)c1 (stereo not drawn) | DRD1 | cAMP, agonist, TR-FRET | – | EC50 | 13 µM |
| O=c1c(O)c(-c2ccc(O)c(O)c2)oc2cc(O)cc(O)c12 | Sterol carrier protein 2 | ligand displacement | – | EC50 | 18.4 µM |
| CNC[C@H](O)c1cccc(O)c1 | DRD1 | cAMP, agonist, TR-FRET | – | EC50 | 2.8 µM |
| COc1cc(/C=C2\CCC/C(=C\c3cc(OC)c(OC)c(OC)c3)C2=O)cc(OC)c1OC | Sterol carrier protein 2 | ligand displacement, fluorescence | – | EC50 | 12.1 µM |
| CNc1nc(C#Cc2ccc(Cl)s2)nc2c1ncn2[C@@H]1O[C@H](C(=O)OC)[C@@H](O)[C@H]1O | Sodium-dependent serotonin transporter (SLC6A4, Homo sapiens, UniProt P31645) | ligand displacement, radioligand | cell membranes | Ki | > 10 µM |
